Screening results (PubChem BioAssay)
Runt-SMMHC FRET – inhibitors of human RUNX1 Runt domain binding to CBFb-SMMHC | Cerulean-Runt/Venus-CBFb-SMMHC FRET ratio 530/480, 1 h | inhibition, % at 20 µM | hit rate 0.74% among 220,000;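 active = mean inhibition across duplicate retests at 20 µM reaching about 50%, limit read from the data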;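 note: inhibitors lower the FRET ratio by blocking Runt binding to CBFb-SMMHC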
RanGTP-Impb inh – disruptors of Ran-importin-beta complex formation – biochemical, FRET, CFP-Ran, YFP-importin-beta, homogeneous, primary screen; cell-free CFP-Ran/YFP-importin-beta FRET ratio; inhibition, % (test concentration not listed); hit rate 1.1% among 300,000; AID 2216;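 active = more than half of the replicate wells show a fall in the fluorescence ratio signal beyond about 16%, limit read from the data, passing the limit was not always enough; inconclusive = exactly half of the replicate wells pass the set limit; inactive = fewer than half of replicates pass the limit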
FAS-TE inh – inhibitors of human fatty acid synthase thioesterase domain | P49327 | recombinant FAS-TE, OMFH fluorogenic substrate, fluorescence endpoint | inhibition, % at 15 µM | hit rate 0.67% among 360,000 | AID 602261;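 active = compounds whose normalised, plate-corrected inhibition of enzyme fluorescence in the single-dose primary screen is 50% or more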
Runt-CBFb FRET – blocks binding of human RUNX1 Runt domain to CBFb; Q01196+Q13951; Cerulean-Runt/Venus-CBFb FRET ratio 530/480, 1 h; inhibition, % at 20 µM; hit rate 0.46% among 220,000; AID 1496;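 active = inhibition over about 50% at 20 µM in the single-dose screen, limit read from the data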
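Buffer or medium: Tris pH 7.5 buffer with BSA. Assay system: Cerulean-labeled Runt domain protein. Amount: each fluorescent fusion protein 100 nM. Read-out basis: loss of energy transfer signal. Incubation: 1 h compound exposure, room temperature. Probe or stimulus: Venus-CBFb binding partner, 100 nM. Detection: FRET, excitation 422 nm, emission at 530 and 480 nm.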
m-calpain inh – inhibitors of pig calpain II | purified calpain II, fluorogenic peptide substrate, 30 min | inhibition, % at 16 µM | hit rate 0.37% among 220,000;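 active = inhibition above about 50%, limit read from the data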
Hits are given with their value; 0 = inactive; ? = inconclusive; - = no result shown. In the library only some 2.1% were active in any assay of this set; here they are far more common.

SMILES	Runt-SMMHC FRET	RanGTP-Impb inh	FAS-TE inh	Runt-CBFb FRET	m-calpain inh
CCCCn1nc(C(=O)Oc2ccc3c(C)cc(=O)oc3c2)c2ccccc2c1=O	58	0	0	0	0
CCCCCC1(C(=O)OCC)CC(CSC(=N)N)OC1=O (centres undefined)	0	0	0	0	0
Cc1ccc(NC(=O)CN2C(=O)c3ccccc3C2=O)nc1	0	0	0	0	0
CCCN(CCC)C(=S)NC(=O)c1ccc(-c2ccccc2)cc1	0	0	0	0	50
Cc1ccc(C(CC(=O)O)NC(=O)CN2C(=O)c3ccccc3C2=O)cc1 (centres undefined)	-	69.7	0	-	-
Cn1c(N)c(C(=O)COC(=O)CC2CC3CCC2C3)c(=O)n(C)c1=O (centres undefined)	0	0	0	0	92
COc1ccccc1/C=C/C(=O)NCc1cccnc1	0	0	0	0	0
Cc1nn2c3c(cnc2c1-c1ccccc1)C(=O)CCC3	0	0	0	0	0
CCCCCCN1C[C@H](O)[C@@H](n2cc(-c3ccc(F)cc3)nn2)C[C@@H]1c1ccc(C)cc1	-	-	0	-	-
CCN(C(=O)CN1CCC(C(=O)OC)CC1)c1c(N)n(Cc2ccccc2)c(=O)[nH]c1=O	-	-	0	-	-
O=c1[nH]c(Nc2ccccc2)cc2cc(Br)ccc12	-	83.0	0	-	-
O=C(Cc1ccccc1)Nc1nnc(-c2cccc([N+](=O)[O-])c2)s1	0	0	0	0	0
COC(=O)c1c(NC(=O)C2CC2)sc2c1CCCC2	0	0	0	0	0
O=c1cc(N2CCN(Cc3ccccc3)CC2)[nH]c(=O)n1Cc1ccc(F)cc1	0	42	0	0	0
CC1CCc2nc3ccc(S(=O)(=O)N4CCC(C(=O)NCc5ccccc5Cl)CC4)cc3c(C(=O)O)c2C1 (centres undefined)	-	22	0	-	-
CCN(CC)Cc1c(O)ccc2cc(-c3nc4ccccc4n3C)c(=O)oc12	-	131.6	0	-	-
COc1ccc(CCNC(=O)c2cc(-c3ccccn3)nc3c(Cl)cccc23)cc1OC	0	24	0	0	0
C/C(=N\Nc1nc(-c2cc(C)ccc2C)cs1)c1cc2ccccc2oc1=O	0	0	0	0	0
CCCOC(=O)c1c(-c2ccccc2)nc(CC)c(C(=O)SCC)c1CCC	-	-	0	-	-
Cn1c(N)c(C(=O)COC(=O)CNC(=O)c2ccccc2Cl)c(=O)n(C)c1=O	-	-	0	-	-
CCOc1cc(C2C3=C(CCCC3=O)N(CC(=O)O)C3=C2C(=O)CCC3)ccc1OC	-	0	0	-	-
CCOC(=O)c1ccc(NC(=O)CSc2nc(=O)n(CCN3CCOCC3)c3c2CCC3)cc1	-	0	0	-	-
CN1CCc2c(sc(NC(=O)C3CCCCC3)c2C(N)=O)C1	-	147	0	-	-
COc1cc(C2c3[nH]c4ccccc4c3C[C@H]3C(=O)N(C4CC4)CC(=O)N23)ccc1OC(C)C (some centres undefined)	-	0	0	-	-
CC(=O)c1cccc(-c2ccnc3c2CC(C(=O)NCc2ccco2)O3)c1 (centres undefined)	-	-	0	-	-
SMILES	Runt-SMMHC FRET	RanGTP-Impb inh	FAS-TE inh	Runt-CBFb FRET	m-calpain inh
COC(=O)c1c(C(=O)OC)c2cc(C(=O)c3ccccc3)ccn2c1Cl	0	29	0	0	0
CC(C)CNC(=S)N(CCCO)Cc1cc2cc3c(cc2[nH]c1=O)OCCO3	-	31	0	-	-
CC(C)CC(COCc1ccc([N+](=O)[O-])cc1)N1CCN(C(=O)c2ccc(C(F)(F)F)cc2)CCC1=O (centres undefined)	0	0	56.8	0	0
COc1ccc(C2(C)NC(=O)N(CC3CCCCC3)C2=O)cc1 (centres undefined)	-	0	0	-	-
CC(C)CC(=O)CC1(O)C(=O)Nc2ccccc21 (centres undefined)	0	0	0	0	0
CCN(CC)c1ccc(C(=O)NNC(=O)CCl)cc1	0	0	0	0	69
CC(=O)Oc1ccc2cc(-c3nc4ccccc4n3C)c(=O)oc2c1	0	147.1	0	0	0
Cc1ccc(Cl)cc1N1CCN(C(=O)Cc2cn(C)c3ccccc23)CC1	0	0	0	0	55
C[C@@H]1NS(=O)(=O)[C@H]2C[C@@H]3C=C[C@]2(O3)[C@H]1OC(=O)c1ccc(C(C)(C)C)cc1	-	-	0	-	-
Nc1ncc(Br)cc1S(=O)(=O)NCCC(=O)NCCc1ccc(Cl)cc1	-	0	0	-	-
COc1ccc(NC(=O)c2ccc(NC(=O)CN3CCN(c4ccccc4)CC3)cc2)cc1	-	-	0	-	-
O=c1c(/C=C(\O)c2ccc(F)cc2)nc2ccccc2n1-c1ccccc1	0	77	0	0	0
COc1ccc2[nH]c3c4c(ccc3c2c1)C(=O)C=CC4=O	0	-	0	54.9	0
CCn1cc(C2C(C(=O)Nc3ccc(Br)cn3)=C(C)NC3=C2C(=O)CCC3)c(C)n1 (centres undefined)	74	0	0	0	0
Cc1cccn2c(=O)c3cc(C(=O)NCc4ccco4)c(=N)n(CCc4ccccc4)c3nc12	79.3	-	0	0	0
O=c1c2ccccc2c(C=Nc2ccc(O)cc2)c(O)n1Cc1ccccc1	0	33	0	0	0
COC(=O)CSc1nc2sc3c(c2c(=O)n1C1CCCCC1)CCN(C)C3	0	26.3	-	0	0
CCOC(=O)C1CCN(c2nc3ccccc3nc2C(C#N)C(=O)OCCOC)CC1 (centres undefined)	0	?	0	0	0
Cn1c(-c2cc3ccc(OC(=O)C(C)(C)C)cc3oc2=O)nc2ccccc21	0	149.5	0	0	0
c1ccc2c(C3=NNC(=NC4CCCCC4)SC3)c[nH]c2c1	0	0	0	0	75
COc1ccc2c(C#N)c3ccccn3c2c1	92	0	0	0	0
